Measurements from ChEMBL document CHEMBL1132637, “Design and synthesis of potent, selective, and orally bioavailable tetrasubstituted imidazole inhibitors of p38 mitogen-activated protein kinase” (J Med Chem, 1999).
pIC50: −log10 of the molar value.

How the values were obtained:
[1] = molecular target: T1, RAF proto-oncogene serine/threonine-protein kinase (Homo sapiens, UniProt P04049); test: Inhibitory activity against recombinant human RAF proto-oncogene serine/threonine-protein kinase
[2] = molecular target: T2, Mitogen-activated protein kinase 9 (Homo sapiens, UniProt P45984); test: Inhibition of c-Jun N-terminal kinase 2-alpha 1
Target sequence in this assay (P45984 whole entry): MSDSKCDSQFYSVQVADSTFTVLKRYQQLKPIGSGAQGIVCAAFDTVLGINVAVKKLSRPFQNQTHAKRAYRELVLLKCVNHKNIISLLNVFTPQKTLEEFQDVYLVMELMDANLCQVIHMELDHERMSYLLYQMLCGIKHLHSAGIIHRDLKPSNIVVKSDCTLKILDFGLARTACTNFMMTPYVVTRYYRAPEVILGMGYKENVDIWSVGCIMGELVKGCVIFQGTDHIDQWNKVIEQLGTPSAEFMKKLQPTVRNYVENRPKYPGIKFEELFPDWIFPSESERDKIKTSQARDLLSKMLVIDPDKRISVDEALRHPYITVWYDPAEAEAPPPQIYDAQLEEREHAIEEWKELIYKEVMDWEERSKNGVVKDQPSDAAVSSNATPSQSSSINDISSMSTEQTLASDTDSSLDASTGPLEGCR

[3] = molecular target: T3, MAP kinase p38 (Homo sapiens, UniProt O15264+Q15759+Q16539+P53778); test: Inhibitory activity against Mitogen-activated protein kinase p38 (MAP kinase); format: protein assay
[4] = organism: Rattus norvegicus; test: (§1) Vd sss value in rat; format: ADME, organism-based; conditions: in vivo
Method in brief: (§2)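 Male Sprague-Dawley rats, n = 3, dosed iv at 2 mg/kg or orally at 10 mg/kg. Mean plasma concentrations were followed over time. Pharmacokinetic parameters were derived from these plasma profiles.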

[5] = organism: Rattus norvegicus; test: (§3) Clpl value in rat; format: ADME, organism-based; conditions: in vivo; method in brief: as §2
[6] = Bioavailability in rat; format: ADME, organism-based; conditions: in vivo; method in brief: as §2
[7] = test system: Rattus norvegicus; test: (§4) Intravenous half life in rat was determined; format: ADME, organism-based; conditions: in vivo; method in brief: as §2
[8] = molecular target: T3, MAP kinase p38; test: Inhibition of LPS-induced release of Tumor necrosis factor-alpha (TNF-alpha) from human whole blood; format: functional, tissue-based
[9] = molecular target: T3, MAP kinase p38; test: Inhibition of Mitogen-activated protein kinase p38; format: protein assay
[10] = molecular target: T1, RAF proto-oncogene serine/threonine-protein kinase; test: Inhibition of human c-Raf kinase
[11] = as §1; format: ADME, organism-based; conditions: in vivo, read-out: Vdss; method in brief: as §2
[12] = as §3; format: ADME, organism-based; conditions: plasma, read-out: Clpl; method in brief: as §2
[13] = as §4; format: ADME, organism-based; conditions: in vivo; method in brief: as §2
[14] = molecular target: T2, Mitogen-activated protein kinase 9; test: Inhibition of c-Jun N-terminal kinase 2-alpha 2
Target sequence in this assay (P45984 whole entry): as above

[15] = molecular target: Protein kinase C (PKC); test: Inhibition of Protein kinase C; format: protein assay
Method in brief: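 PKC (isozyme mix) was run at room temperature with 10 µM [33P]ATP and 70 µg/mL myelin basic protein substrate, under the supplier's conditions. Stopped with EDTA/pyrophosphate, filter-captured and counted by scintillation.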

[16] = molecular target: cAMP-dependent protein kinase (PKA) (Homo sapiens, UniProt P22694+P17612+P22612); test: Inhibition of Protein kinase A; format: protein assay
Method in brief: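 PKA was run at room temperature with 10 µM [33P]ATP and 10 µM kemptide substrate, under the supplier's conditions. The reaction was stopped with 75 mM phosphoric acid. Product was captured on phosphocellulose filters, washed with phosphoric acid and counted by scintillation.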

[17] = molecular target: Dual specificity mitogen-activated protein kinase kinase; MEK1/2 (Homo sapiens, UniProt P36507+Q02750); test: Inhibition of MEK-1, Mitogen activated protein kinase kinase 1; format: protein assay
[18] = Oral maximum concentration in rat; format: ADME, organism-based; parameters: route oral; conditions: in vivo; method in brief: as §2
[19] = molecular target: T1, RAF proto-oncogene serine/threonine-protein kinase; test: Inhibition human c-Raf kinase at 1000 nM
[20] = Intravenous half life in rat; format: ADME, organism-based; conditions: in vivo; method in brief: as §2
[21] = molecular target: T1, RAF proto-oncogene serine/threonine-protein kinase; test: Inhibition of human RAF kinase at 5000 nM
[22] = molecular target: T2, Mitogen-activated protein kinase 9; test: Inhibition of c-Jun N-terminal kinase 2-alpha 1 at 40000 nM
Target sequence in this assay (P45984 whole entry, looked up): as the sequence (P45984 whole entry) above

T1 sequence (P04049 whole entry): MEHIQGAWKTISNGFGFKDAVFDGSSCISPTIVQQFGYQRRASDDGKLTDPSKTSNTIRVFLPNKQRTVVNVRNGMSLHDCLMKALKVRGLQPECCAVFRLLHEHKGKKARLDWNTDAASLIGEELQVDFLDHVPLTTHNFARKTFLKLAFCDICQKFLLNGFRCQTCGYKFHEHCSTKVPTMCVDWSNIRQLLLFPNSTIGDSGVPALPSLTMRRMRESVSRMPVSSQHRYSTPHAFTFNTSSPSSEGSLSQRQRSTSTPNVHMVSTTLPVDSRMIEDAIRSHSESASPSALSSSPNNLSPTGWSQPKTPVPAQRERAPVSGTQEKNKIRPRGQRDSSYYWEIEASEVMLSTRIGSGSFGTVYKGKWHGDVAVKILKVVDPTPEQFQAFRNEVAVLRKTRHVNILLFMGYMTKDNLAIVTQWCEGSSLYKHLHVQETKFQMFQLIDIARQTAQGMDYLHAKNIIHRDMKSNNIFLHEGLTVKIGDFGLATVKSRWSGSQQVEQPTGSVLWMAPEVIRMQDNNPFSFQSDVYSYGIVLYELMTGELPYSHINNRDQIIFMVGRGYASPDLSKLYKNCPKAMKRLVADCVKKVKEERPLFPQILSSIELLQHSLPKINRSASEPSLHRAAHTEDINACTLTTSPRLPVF

| pIC50 [1] | pIC50 [2] | IC50 [3] | Compound | other results |
| --- | --- | --- | --- | --- |
| 6.96 | 6.85 |  | Fc1ccc(-c2[nH]c(C3CCCNC3)nc2-c2ccncc2)cc1 (stereo unspecified) |  |
| 6.02 |  | 0.3 µM | COc1ccc(-c2nc(-c3ccccc3)[nH]c2-c2ccncc2)cc1 |  |
|  | 5.76 |  | C[C@H](Nc1nccc(-c2[nH]c(C3CCNCC3)nc2-c2cccc(C(F)(F)F)c2)n1)c1ccccc1 | Vdss [4]: 6.5 L/kg; Clpl [5]: 146 mL/min/kg; bioavailability [6]: 0%; T1/2 [7]: 1 min; IC50 [8]: 0.006 µM; IC50 [9]: 0.00075 µM; pIC50 [10]: 5.46 |
| 6.68 |  | 0.55 µM | COc1cccc(-c2[nH]c(-c3ccccc3)nc2-c2ccncc2)c1 |  |
| 6.00 | 7.01 | 0.038 µM | COc1ccc(CNc2nccc(-c3[nH]c(-c4ccccc4)nc3-c3ccccc3)n2)cc1 |  |
| 7.64 |  | 0.14 µM | Oc1cccc(-c2nc(-c3ccccc3)[nH]c2-c2ccncc2)c1 |  |
| 6.24 |  | > 10 µM | c1ccc(-c2nc(-c3ccncc3)c(-c3ccc(C4CCCCC4)cc3)[nH]2)cc1 |  |
| 7.70 |  | 0.028 µM | Clc1ccc(-c2[nH]c(-c3ccccc3)nc2-c2ccncc2)cc1Cl |  |
| 6.21 |  | 0.15 µM | Clc1ccccc1-c1nc(-c2ccccc2)[nH]c1-c1ccncc1 |  |
| 5.35 | 6.53 | 0.00097 µM | C[C@@H](Nc1nccc(-c2[nH]c(C3CCNCC3)nc2-c2cccc(C(F)(F)F)c2)n1)c1ccccc1 | IC50 [8]: 0.0004 µM |
| 7.10 | 6.68 | 0.009 µM | Fc1ccc(-c2[nH]c(C3CCNCC3)nc2-c2ccncc2)cc1 |  |
|  | 5.93 |  | C[C@H](Nc1cc(-c2c(-c3cccc(C(F)(F)F)c3)nc(C3CCNCC3)n2C)ccn1)c1ccccc1 | Vd [11]: 12.3 L/kg; clearance [12]: 63 mL/min/kg; bioavailability [6]: 85%; half-life [13]: 2.85 h; pIC50 [14]: 5.66; IC50 [15]: > 1.5 µM; IC50 [16]: > 1.5 µM; IC50 [17]: > 10 µM; Cmax [18]: 390 nM; pIC50 [10]: 6.09 |
| 7.05 |  | 0.13 µM | Clc1cccc(-c2nc(-c3ccccc3)[nH]c2-c2ccncc2)c1 |  |
|  | 6.13 |  | COc1ccc(CNc2nccc(-c3[nH]c(C4CCNCC4)nc3-c3cccc(C(F)(F)F)c3)n2)cc1 | inhibition [19]: 66%; IC50 [9]: 0.0076 µM |
| 6.41 |  | 1.4 µM | Oc1ccc(-c2[nH]c(-c3ccccc3)nc2-c2ccncc2)cc1 |  |
| 7.07 |  | 0.97 µM | N#Cc1ccc(-c2[nH]c(-c3ccccc3)nc2-c2ccncc2)cc1 |  |
| 5.89 | 6.71 | 0.17 µM | Fc1ccc(-c2nc[nH]c2-c2ccncc2)cc1 |  |

| pIC50 [1] | pIC50 [2] | IC50 [3] | Compound | other results |
| --- | --- | --- | --- | --- |
|  | 6.04 |  | FC(F)(F)c1cccc(-c2nc(-c3ccccc3)[nH]c2-c2ccncc2)c1 | IC50 [9]: 0.086 µM; pIC50 [10]: 5.59 |
| 5.68 | 6.76 | 0.12 µM | CNc1nccc(-c2[nH]c(-c3ccccc3)nc2-c2ccccc2)n1 |  |
| 5.85 |  | 0.2 µM | FC(F)(F)c1ccc(-c2[nH]c(-c3ccccc3)nc2-c2ccncc2)cc1 |  |
| 6.87 | 7.54 | 0.07 µM | Fc1ccc(-c2[nH]c(C3CCCCC3)nc2-c2ccncc2)cc1 |  |
|  | 5.48 |  | Nc1nccc(-c2[nH]c(C3CCNCC3)nc2-c2cccc(C(F)(F)F)c2)n1 | Vd [11]: 1.23 L/kg; clearance [12]: 167 mL/min/kg; bioavailability [6]: 0%; half-life [13]: 0.132 h; inhibition [19]: 36%; IC50 [9]: 0.007 µM |
| 5.60 |  | 1 µM | c1ccc(-c2ccc(-c3[nH]c(-c4ccccc4)nc3-c3ccncc3)cc2)cc1 |  |
| 7.25 |  | 0.048 µM | Clc1ccc(-c2nc(-c3ccccc3)[nH]c2-c2ccncc2)cc1 |  |
| 5.80 |  | 0.137 µM | Clc1cc(Cl)cc(-c2[nH]c(-c3ccccc3)nc2-c2ccncc2)c1 |  |
|  |  |  | COC(=O)c1ccc(-c2[nH]c(-c3ccccc3)nc2-c2ccncc2)cc1 | IC50 [9]: > 10 µM; pIC50 [10]: 6.49 |
| 6.42 | 6.89 | 0.18 µM | c1ccc(-c2nc(-c3ccccc3)c(-c3ccncc3)[nH]2)cc1 |  |
| 5.52 |  | 0.495 µM | Fc1cccc(-c2[nH]c(-c3ccccc3)nc2-c2ccncc2)c1 |  |
| < 5.00 |  | 2.1 µM | CC(C)c1ccc(-c2[nH]c(-c3ccccc3)nc2-c2ccncc2)cc1 |  |
| 6.12 | 6.74 | 0.057 µM | Nc1nccc(-c2[nH]c(-c3ccccc3)nc2-c2ccccc2)n1 |  |
| 5.30 | 5.85 | 0.7 µM | c1ccc(-c2nc(-c3ccccc3)c(-c3ccncn3)[nH]2)cc1 |  |
|  |  |  | C[C@H](Nc1nccc(-c2c(-c3cccc(C(F)(F)F)c3)nc(C3CCNCC3)n2C)n1)c1ccccc1 | Vd [11]: 12.7 L/kg; clearance [12]: 38.3 mL/min/kg; bioavailability [6]: 64%; half-life [20]: 4.9 h; Cmax [18]: 780 nM |
|  |  |  | C[C@H](Nc1nccc(-c2nc(C3CCNCC3)n(C)c2-c2cccc(C(F)(F)F)c2)n1)c1ccccc1 | inhibition [21]: 26%; inhibition [22]: 37% |
